PubChem BioAssay AID463171 (The Scripps Research Institute Molecular Screening Center, 2010)
Activity calls are given as the source filed them.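 How the source made its calls: active means p27 reporter light at least 10 times the solvent-only level, showing blocked p27 breakdown; inactive means ratio under 10.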

Target: Cyclin-dependent kinase inhibitor 1B (Homo sapiens) (UniProt P46527)
Assay: inhibitors of p27 turnover in HeLa cells, late-stage follow-up, counter-screen for Wee1 degradation inhibitor project, cell-based, luminescence, p27-luciferase fusion, powder samples (AID 463171)
Details: HeLa p27-luciferase fusion stability, at 0.1 µM, active compounds read high
Summary of the method: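 Test system: human HeLa cells transiently expressing a p27-luciferase fusion reporter. Compound dosing: single nominal 100 nM (0.1 µM) compound dose. Incubation: 20 h compound treatment at 37 °C. Measured by: luminescence after addition of Brite-lite luciferase reagent. Measure: average fold change versus DMSO vehicle. Control set: DMSO vehicle-treated cells as reference. Repeats: quadruplicate wells.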

Cyclin-dependent kinase inhibitor 1B (Homo sapiens), sequence (P46527 whole entry, looked up, the tested form may be a part): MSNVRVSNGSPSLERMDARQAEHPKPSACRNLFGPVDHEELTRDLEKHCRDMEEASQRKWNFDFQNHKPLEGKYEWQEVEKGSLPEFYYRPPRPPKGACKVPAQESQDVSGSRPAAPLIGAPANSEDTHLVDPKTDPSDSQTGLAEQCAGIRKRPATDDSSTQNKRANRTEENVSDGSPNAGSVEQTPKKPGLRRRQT

Row | fold change | SMILES
1 | 3.13 (inactive) | c1ccc2[nH]c(CNc3nc(N4CCOCC4)nc4c3ncn4-c3ccsc3)nc2c1
2 | 4.61 (inactive) | O=[N+]([O-])c1cccc2[nH]c(CNc3nc(N4CCOCC4)nc4c3ncn4-c3ccsc3)nc12
